Consider 11 compounds from paper PMC2669315 (Bioorganic & medicinal chemistry, 2008).

The test system of assay [1] is Hsp90 client proteins Her2, Raf-1, and Akt. The assay can be described thus: Western blot analysis of Hsp90 client protein degradation in MCF-7 cells. The note with it: for IC50: Homo sapiens, MCF7, 24 h, read-out: Hsp90 client protein degradation IC50s; for degradation of Hsp90 client proteins (Her2, Raf-1, Akt) / effect on actin (non Hsp90-dependent protein): MCF-7 cells, 24 h, western blot. The class given is cell-based, human. The method in brief:
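MCF-7 cells were seeded at 1×10^6 per dish and left to attach overnight. Test compound was added at varying concentrations and incubated 24 h at 37 °C, 5% CO2. Cells were then harvested and client protein levels analysed by western blot using a previously reported method.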

The subject of assay [2] is Hsp90. The class given is biochemical, rabbit.
In another assay the test system is MCF-7 cells. The assay can be described thus: Anti-proliferation assay. The class given is cell-based, human. The method in brief: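 MCF-7 cells were grown in 1:1 DMEM:Ham's F-12 with non-essential amino acids, 2 mM L-glutamine, penicillin/streptomycin and 10% FBS, at 37 °C and 5% CO2. They were seeded at 2000/well and left to attach overnight. Test compound was added at varying concentrations in DMSO (1% final) for 72 hr. Viable cells were measured by MTS/PMS and normalised to 1% DMSO wells as 100% proliferation.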

In the next assay the test system is Her2. Nature of the assay: Her2 ELISA in SKBr3 cells. The note with it: for fold decrease in Her2 degradative activity for meta substituents: meta chloro or methoxy substituent on the benzamide. The class given is cell-based, human. The method in brief:
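SKBr3 cells were grown as for the proliferation assay, seeded at 3000/well, attached overnight, then given test compound at varying concentrations for 24 hr. Cells were washed with ice-cold PBS/1% Tween and fixed in -20 °C methanol (10 min, 4 °C), then blocked 1 hr in 5% BSA/PBST at rt. Rabbit anti-Her2 (1:500) went on overnight at 4 °C, then HRP anti-rabbit IgG (1:1000) for 2 hr at rt. Read-out was chemiluminescence on a luminometer.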
On the technique in general: An ELISA detects its analyte on a solid surface through an enzyme-linked reagent.

The subject of assay [3] is Hsp90. The note with it: assay validation; cited from earlier work.

Turning to `CC(=O)NC1=C(c2ccc(Cl)cc2)C(=O)c2ccccc2C1=O` [Compound 3g], in assay [1], the IC50 is 10 to 20 µM; the “degradation of Hsp90 client proteins (Her2, Raf-1, Akt)” value (“degradation of Hsp90 client proteins” for short) is “induced the degradation of these client proteins in a concentration-dependent manner”; the “effect on actin (non Hsp90-dependent protein)” value is “no similar effects on actin”.

For `COc1ccc(C2=C(NC(=O)c3ccc(OC)c(-c4cccc(OC)c4)c3)C(=O)c3ccccc3C2=O)cc1` [Compound 11, 3’,6-dimethoxy-N-(3-(4-methoxyphenyl)-1,4-dioxo-1,4-dihydronaphthalen-2-yl)biphenyl-3-carboxamide], the “inhibition of luciferase refolding (in words)” value in the assay with Hsp90 [2] was “unable to inhibit luciferase refolding”.

Turning to `COc1cccc(-c2cc(C(=O)NC3=C(Cl)C(=O)c4ccccc4C3=O)ccc2OC)c1` [Compound 12], the “inhibition of luciferase refolding (in words)” value in the assay on Hsp90 [2] is reported as “low micromolar activity”. The IC50 with MCF-7 cells (Homo sapiens, MCF7, read-out: anti-proliferative activity IC50) lay within 1.7 to 3 µM. Also, in assay [1], the IC50 was 10 to 20 µM; the “degradation of Hsp90 client proteins” value is “induced the degradation of these client proteins in a concentration-dependent manner”; the “effect on actin (non Hsp90-dependent protein)” value is reported as “no similar effects on actin”.

As for `COc1ccc(C2=C(NC(=O)c3ccccc3Cl)C(=O)c3ccccc3C2=O)cc1` [Compound 13a], in assay [1], the IC50 was in the range of 5 to 10 µM; the “degradation of Hsp90 client proteins” value is “induced the degradation of these client proteins in a concentration-dependent manner”; the “effect on actin (non Hsp90-dependent protein)” value is reported as “no similar effects on actin”.

Regarding `COc1ccc(C2=C(NC(=O)c3cccc(Cl)c3)C(=O)c3ccccc3C2=O)cc1` [Compound 13b], the “fold decrease in Her2 degradative activity for meta substituents” value in the assay with Her2 was found to be 6 fold.

Regarding `COc1ccc(C2=C(NC(=O)c3cccc(OC)c3)C(=O)c3ccccc3C2=O)cc1` [Compound 13e], the “fold decrease in Her2 degradative activity for meta substituents” value in the assay on Her2 was determined as 15 fold.

As for `COc1ccc(C2=C(NC(=O)c3cccc4ccccc34)C(=O)c3ccccc3C2=O)cc1` [Compound 13g], the “fold decrease in Her2 activity compared to the corresponding benzamide (4d)” value in the assay on Her2 (vs 4d) was determined as 3 fold.

In the case of `COc1ccc(C2=C(NC(=O)c3ccc4ccccc4c3)C(=O)c3ccccc3C2=O)cc1` [Compound 13h], in the assay with Her2, the “Her2 degradative activity (in words)” value is given as “complete loss of Her2 degradative activity”.

For `COc1ccc(C2=C(NC(=O)C3CCCCC3)C(=O)c3ccccc3C2=O)cc1` [Compound 13i], the “inhibition of luciferase refolding (in words)” value in the assay with Hsp90 [2] is “low micromolar activity”.

For `CC(=O)C1=C(c2ccccc2)C(=O)c2ccccc2C1=O` [HTS1], the “fold greater anti-proliferative activity against MCF-7 cells compared to SKBr3 cells” value with MCF-7 cells (MCF-7 vs SKBr3) was 4 fold.

As for `CO[C@@H]1[C@@H](OC(N)=O)[C@@H](O)[C@H](Oc2ccc3c(O)c(NC(=O)c4ccc(O)c(CC=C(C)C)c4)c(=O)oc3c2C)OC1(C)C` [novobiocin], in the assay on Hsp90 [3], the “reduction of luciferase renaturation by known Hsp90 inhibitors” value is given as “significantly reduce the renaturation of luciferase”.
